Results pooled from the literature.
Lines come from different studies, so protocols differ.
Effect on: cell growth or viability

Structure (SMILES) | cell line | test | setting | IC50 [µM]
CC[C@H](C)[C@H](NC(=O)CN)C(=O)NCC(=O)N[C@@H](C)C(=O)N[C@H](C(=O)N[C@@H](CC(C)C)C(=O)N[C@@H](CCCCN)C(=O)N[C@H](C(=O)N[C@@H](CC(C)C)C(=O)N[C@H](C(=O)N[C@H](C(=O)NCC(=O)N[C@@H](CC(C)C)C(=O)N1CCC[C@H]1C(=O)N[C@@H](C)C(=O)N[C@@H](CC(C)C)C(=O)N[C@H](C(=O)N[C@@H](CO)C(=O)N[C@@H](Cc1c[nH]c2ccccc12)C(=O)N[C@H](C(=O)N[C@@H](CCCCN)C(=O)N[C@@H](CCCNC(=N)N)C(=O)N[C@@H](CCCCN)C(=O)N[C@@H](CCCNC(=N)N)C(=O)N[C@@H](CCC(N)=O)C(=O)N[C@@H](CCC(N)=O)C(N)=O)[C@@H](C)CC)[C@@H](C)CC)[C@@H](C)O)[C@@H](C)O)C(C)C)C(C)C | HEK293 | MTT | 24 h | 4.66
[C-]#[O+].[C-]#[O+].[C-]#[O+].[C-]#[O+].[C-]#[O+].[C-]#[O+].[C-]#[O+].[C-]#[O+].[C-]#[O+].[C-]#[O+].[Mn].[Mn] | HEK293 | MTT | 48 h | 5.44
N.N.[Cl][Pt][Cl] | KARPAS-422 | ATP luminescence | 72 h | 7.16
CC[C@H](C)[C@H](NC(=O)[C@H](CO)NC(=O)[C@H](CO)NC(=O)[C@H](Cc1ccccc1)NC(=O)CN)C(=O)N[C@@H](Cc1ccccc1)C(=O)N[C@@H](CCCCNC(=N)N)C(=O)NCC(=O)N[C@H](C(=O)N[C@@H](C)C(=O)N[C@@H](CCCCNC(=N)N)C(=O)N[C@@H](Cc1ccccc1)C(=O)N[C@@H](C)C(=O)N[C@@H](CO)C(=O)N[C@@H](CCCCNC(=N)N)C(=O)NCC(=O)N[C@@H](CC(C)C)C(=O)NCC(=O)N[C@@H](CCCCNC(=N)N)C(N)=O)C(C)C | HEK293 | MTT | – | > 100
Cc1ncsc1-c1ccc([C@H](C)NC(=O)[C@@H]2C[C@@H](O)CN2C(=O)[C@@H](c2cc(N3CCC(CN4CCC(OC5CC(Oc6cc(N7C8CCC7CN(c7cc(-c9ccccc9O)nnc7N)C8)ccn6)C5)CC4)CC3)no2)C(C)C)cc1 (some centres unmarked) | HCC515 | ATP luminescence | 7 days | 0.0529
N.N.[Cl][Pt][Cl] | HEK293 | MTT | 48 h | 17.6
C[C@H](NC(=O)[C@H](Cc1c[nH]c2ccccc12)NC(=O)CNC(=O)[C@H](CCCNC(=N)N)NC(=O)[C@H](Cc1c[nH]c2ccccc12)NC(=O)[C@H](Cc1c[nH]c2ccccc12)NC(=O)[C@H](CO)NC(=O)[C@H](CO)NC(=O)[C@H](Cc1c[nH]c2ccccc12)NC(=O)CN)C(=O)N[C@@H](CCCCN)C(=O)N[C@@H](Cc1c[nH]c2ccccc12)C(=O)N[C@@H](C)C(=O)N[C@@H](CO)C(=O)N[C@@H](CCCCN)C(=O)NCC(=O)N[C@@H](Cc1c[nH]c2ccccc12)C(=O)NCC(=O)N[C@@H](CCCCN)C(N)=O | HEK293 | MTT | – | 34.1
CC(C)C[C@H](NC(=O)[C@H](CO)NC(=O)[C@H](CO)NC(=O)CNC(=O)[C@@H]1CCCN1C(=O)[C@H](Cc1ccc(O)cc1)NC(=O)[C@H](CC(C)C)NC(=O)[C@H](CO)NC(=O)[C@H](CS)NC(=O)[C@H](CC(C)C)NC(=O)[C@@H](N)CC(C)C)C(=O)O | NCI-H1975 | MTT | 72 h | > 100
